Data reported in ChEMBL document CHEMBL1132493, “Synthesis and in vitro evaluation of new 8-amino-1,4-benzoxazine derivatives as neuroprotective antioxidants” (J Med Chem, 1999).

Columns and labels:
[1] = (§1) In vitro neurotoxicity (Maximum Tolerated concentration[MTC]) was measured by quantification of cellular lysis after measurement of LDH activity released from damaged cells; format: toxicity, cell-based; settings: mouse, HT-22 cells; read-out: MTC
[2] = Ratio of MTC to PC50 after measurement of LDH activity; Safety ratio; format: functional
Summary of the method: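 Safety index: MTC divided by PC50, both from LDH release in HT-22 cells. MTC comes from 48 h drug exposure alone; PC50 from 1 h antioxidant pretreatment followed by 48 h 2 mM L-HCA exposure. Both derived by linear regression.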

[3] = system: HT-22; experiment: (§2) In vitro neurotoxicity (concentration producing 50% toxicity [TC50]) was measured by (MTT) reduction assay on murine HT-22 hippocampal cell cultures and compared to those of parent exifone,; format: functional; settings: Mus musculus, read-out: TC50 (the source's name)
[4] = system: HT-22; experiment: In vitro neuroprotective activity estimated through their protective effects against L-homocysteic acid(L-HCA) cytotoxicity) on murine HT-22 hippocampal cell cultures and compared to those of exifone. (MTT reduction assay); format: functional, Mus musculus
[5] = system: HT-22; experiment: In vitro neurotoxicity (Maximum Tolerated concentration[MTC]) was measured by (MTT) reduction assay on murine HT-22 hippocampal cell cultures and compared to those of parent exifone; format: functional, Mus musculus
[6] = system: HT-22; experiment: (§3) The concentration producing 50%protection (PC50) was obtained for lactate dehydrogenase (LDH) activity. In vitro neuroprotective activity estimated through their protective effects against L-homocysteic acid(L-HCA) cytotoxicity on murine HT-22 hip pocampal cell cultures and compared to those of exifone; format: functional, Mus musculus
[7] = (§4) In vitro neurotoxicity (concentration producing 50% toxicity [TC50]) was measured by quantification of cellular lysis after measurement of LDH activity released from damaged cells; format: cell-based; settings: mouse, HT-22 cells; read-out: TC50 (the source's name)
[8] = Ratio of MTC to PC50 in MTT reduction assay; Safety ratio; format: functional
Summary of the method: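 Safety index: MTC divided by PC50, both from MTT reduction in HT-22 cells. MTC comes from 48 h drug exposure alone; PC50 from protection against 48 h 2 mM L-HCA after 1 h pretreatment. Both estimated by linear regression.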

[9] = system: HT-22; experiment: In vitro neuroprotective activity estimated through their protective effects against L-homocysteic acid(L-HCA) cytotoxicity) on murine HT-22 hippocampal cell cultures and compared to those of exifone(MTT reduction assay); format: functional, Mus musculus
[10] = system: HT-22; experiment: as §3, with “measured by” for “obtained for”, “hippocampal” for “hip pocampal”; format: functional, Mus musculus
[11] = system: HT-22; experiment: In vitro neurotoxicity (concentration producing 50% toxicity [TC50]) was measured by (MTT) reduction assay on murine HT-22 hippocampal cell cultures and compared to those of parent exifone; format: functional; settings: Mus musculus, read-out: TC50 (the source's name)
[12] = system: HT-22; experiment: In vitro neuroprotective activity estimated through their protective effects against L-homocysteic acid(L-HCA) cytotoxicity) on murine HT-22 hippocampal cell cultures and compared to those of exifone (MTT reduction assay); format: functional, Mus musculus
[13] = system: HT-22; experiment: as §1; format: functional, Mus musculus
[14] = as §2; format: cell-based; settings: mouse, HT-22 hippocampal cells; read-out: TC50 (the source's name)
[15] = system: HT-22; experiment: as §4; format: functional; settings: Mus musculus, read-out: TC50 (the source's name)

O=C(c1ccccc1)c1ccc(NCCO)c2c1NC(CO)(CO)CO2
MNTC [1]: > 250 µM

CC1(CO)COc2c(NCCO)ccc(C(=O)c3ccccc3)c2N1 (stereo not drawn)
MNTC [1]: > 250 µM

O=C(C1=CC=C(O)C2(O)OCC3(CCCC3)N=C12)c1ccccc1 (stereo not drawn)
Ratio [2]: 1.2
CC50 [3]: 109 µM
MNTC [1]: 50 µM
PC50 [4]: 47.4 µM
MTC [5]: 50 µM
PC50 [6]: 40.9 µM
CC50 [7]: > 250 µM
Ratio [8]: 1.1

CC1(CO)COc2c(NC(CO)CO)ccc(C(=O)c3ccccc3)c2N1 (stereo not drawn)
MNTC [1]: > 250 µM

CC1(C)COc2c(NC(CO)CO)ccc(C(=O)c3ccccc3)c2N1
MNTC [1]: > 250 µM

O=C(c1ccccc1)c1ccc(O)c2c1NC(CO)CO2 (stereo not drawn)
MNTC [1]: 10 µM

CC(C)(C)C1COc2c(NCc3ccccc3)ccc(C(=O)c3ccccc3)c2N1 (stereo not drawn)
MNTC [1]: > 250 µM

O=C(c1ccccc1)c1ccc(NCc2ccccc2)c2c1NC1(CCCC1)CO2
Ratio [2]: > 36
PC50 [9]: 6.9 µM
PC50 [10]: 7.1 µM
MNTC [1]: > 250 µM
MTC [5]: >250 µM
CC50 [11]: > 250 µM
CC50 [7]: > 250 µM
Ratio [8]: > 36

O=C(c1ccccc1)c1ccc(NC(CO)CO)c2c1NC(CO)CO2 (stereo not drawn)
MNTC [1]: > 250 µM

CC(C)(C)C1COc2c(NCCc3ccccc3)ccc(C(=O)c3ccccc3)c2N1 (stereo not drawn)
Ratio [2]: 28
PC50 [9]: 8.8 µM
MNTC [1]: 250 µM
MTC [5]: 100 µM
CC50 [11]: > 250 µM
PC50 [6]: 8.9 µM
CC50 [7]: > 250 µM
Ratio [8]: 11

CC(C)CNc1ccc(C(=O)c2ccccc2)c2c1OCC1(CCCC1)N2
Ratio [2]: < 1
PC50 [9]: >10 µM
PC50 [10]: >10 µM
MNTC [1]: > 250 µM
MTC [5]: 10 µM
CC50 [11]: > 250 µM
CC50 [7]: > 250 µM
Ratio [8]: < 1

O=C(c1ccccc1)c1ccc(NCc2ccccc2)c2c1NC(c1ccccc1)(c1ccccc1)CO2
MNTC [1]: > 250 µM

CC(C)CCNc1ccc(C(=O)c2ccccc2)c2c1OCC(c1ccccc1)(c1ccccc1)N2
MNTC [1]: > 250 µM

CC1(C)COc2c(NCCO)ccc(C(=O)c3ccccc3)c2N1
MNTC [1]: 100 µM

CC(C)CCNc1ccc(C(=O)c2ccccc2)c2c1OCC(C(C)(C)C)N2 (stereo not drawn)
MNTC [1]: 10 µM

O=C(C1=CC=C(O)C2(O)OCC(CO)N=C12)c1ccccc1 (stereo not drawn)
MNTC [1]: 25 µM

O=C(c1ccccc1)c1ccc(O)c2c1NC1(CCCC1)CO2
PC50 [12]: 25 µM
Ratio [2]: 1.4
PC50 [10]: 18.4 µM
MNTC [1]: 25 µM
MTC [5]: 25 µM
CC50 [11]: 37.5 µM
CC50 [7]: 36.4 µM
Ratio [8]: 1

CC1(C)COc2c(NCc3ccccc3)ccc(C(=O)c3ccccc3)c2N1
MNTC [1]: > 250 µM

CC(C)CCNc1ccc(C(=O)c2ccccc2)c2c1OCC(C)(C)N2
MNTC [1]: 10 µM

CC(C)(C)C1COc2c(O)ccc(C(=O)c3ccccc3)c2N1 (stereo not drawn)
MNTC [1]: 5 µM

CC(C)(C)C1COC2(O)C(O)=CC=C(C(=O)c3ccccc3)C2=N1 (stereo not drawn)
Ratio [2]: 1.7
PC50 [4]: 6.5 µM
MTC [13]: 10 µM
MTC [5]: 10 µM
PC50 [6]: 5.8 µM
CC50 [14]: 17.6 µM
CC50 [15]: 38.1 µM
Ratio [8]: 1.5
